Consider 30 compounds from ChEMBL document CHEMBL1137938, “Affinity and intrinsic efficacy (IE) of 5'-carbamoyl adenosine analogues for the A1 adenosine receptor--efforts towards the discovery of a chronic ventricular rate control agent for the treatment of atrial fibrillation (AF)” (Bioorg Med Chem Lett, 2004).

The subject of series [1] is Adenosine receptor A1 (Mesocricetus auratus). Put plainly: Stimulation of binding of [35S]GTP uM).
The species named for series [2] is Cavia porcellus. As to the kind of experiment: Agonist-induced SH prolongation in guinea pig isolated heart was determined; 3-5 uM (Partial agonist). It is filed as functional.
Series [3] is described as follows: Compound remaining after incubation with 2 mg/mL of human liver microsomes at 37 degrees C for 30 min in a pH 7.4, 0.05 M phosphate buffer. It is filed as ADME, Microsome. The gist of the method:
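Incubation with human liver microsomes at 2 mg/mL, 37 C, 30 min, in 0.05 M phosphate buffer pH 7.4 containing 5 mM MgCl2 and 2 mM NADPH; percentage of parent compound remaining recorded.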

The species entered for series [4] is Cavia porcellus. Put plainly: Agonist-induced SH prolongation in guinea pig isolated heart was determined; 0.5-1 uM (Partial agonist). It is filed as functional, organism-based.
A short description of series [5]: Amount of tecadenoson present after 30 min in the liver S-9 assay as determined by mass specanalysis; 1-2. It is filed as ADME, tissue-based. The note with it: human, 0.5 h.
For series [6], the species on record is Cavia porcellus. As to the kind of experiment: Agonist-induced SH prolongation in guinea pig isolated heart was determined; 0.5-0.51 uM (Partial agonist). It is filed as functional.
Series [7] is described as follows: Amount of tecadenoson present after 30 min in the liver S-9 assay as determined by mass specanalysis. Conditions: human, 0.5 h; call rule not given here. It is filed as ADME, tissue-based.
The species named for series [8] is Cavia porcellus. As to the kind of experiment: Agonist-induced SH prolongation in guinea pig isolated heart was determined; 3-5 uM (Full agonist). It is filed as functional.
Series [9] is filed under the species Cavia porcellus. As to the kind of experiment: Agonist-induced SH prolongation in guinea pig isolated heart was determined; Inactive. It is filed as functional.
For series [10], the species on record is Cavia porcellus. As to the kind of experiment: Agonist-induced SH prolongation in guinea pig isolated heart was determined. It is filed as functional.
The nature of series [11]: Amount of tecadenoson present after 30 min in the liver S-9 assay as determined by mass specanalysis; -0.5 to 1. It is filed as ADME, tissue-based. The note with it: human, 0.5 h.
Series [12] can be described thus: Maximum concentration in rat plasma after 5 mg/kg oral gavage. It is filed as ADME, organism-based. The arrangement: dose 5 mg/kg, route oral. A digest of the protocol:
(§1)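 Rats dosed by oral gavage with parent at 5 mg/kg, or with bis-acetate prodrug at molar equivalents. Parent concentration in plasma followed over time. Cmax and AUC taken from the plasma profile. Oral bioavailability derived from AUC measurements.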

Series [13] is described as follows: Concentration in rat plasma after 5 mg/kg oral gavage for 8 hours. Further details: dose 5 mg/kg, route oral. It is filed as ADME, organism-based. The gist of the method: as §1
Series [14] is described as follows: Bioavailability in rat after 5 mg/kg oral gavage. It is filed as ADME, organism-based. The note with it: in vivo, read-out: Bioavailabiility. A digest of the protocol: as §1
The nature of series [15]: Amount of tecadenoson present after 30 min in the liver S-9 assay as determined by mass specanalysis; trace. It is filed as ADME, tissue-based. The note with it: human, 0.5 h.
Series [16] is described as follows: Plasma half life in rat after 5 mg/kg oral gavage; 6-8 hours. The arrangement: dose 5 mg/kg, route oral. It is filed as ADME, organism-based.

pEC50: −log10 of the molar value. Where only a bound is given, the exact number is not on record here.

For the compound `C=CCNC(=S)OC[C@H]1OC(n2cnc3c(N[C@@H]4CCOC4)ncnc32)[C@H](O)[C@@H]1O` (stereo not given in full), the [35S]GTPγS binding stimulation (% of CPA) in series [1] came to 78%.
On to `O=C(NC1CCCC1)OC[C@H]1OC(n2cnc3c(N[C@@H]4CCOC4)ncnc32)[C@H](O)[C@@H]1O` (stereo not given in full), for which the negative-log EC50 (pEC50) – broadly, the negative decadic logarithm of the EC50, by convention in mol/L – in the series listed under Cavia porcellus [2] is 5.30.
`CC(C)NC(=S)OC[C@H]1OC(n2cnc3c(N[C@@H]4CCOC4)ncnc32)[C@H](O)[C@@H]1O` (stereo not given in full): the [35S]GTPγS binding stimulation (% of CPA) in series [1] is 84%.
Consider `CCCNC(=S)OC[C@H]1OC(n2cnc3c(N[C@@H]4CCOC4)ncnc32)[C@H](O)[C@@H]1O` (stereo not given in full), for which, in series [3], the amount remaining (as a rule, what is left of the initial amount, in per cent) at 0.5 h amounted to 98%. This compound also showed a negative-log EC50 (pEC50) in the series filed under Cavia porcellus [4] of 6.00. The Activity in [5] worked out at 2%. In addition, in series [1], the [35S]GTPγS binding stimulation (% of CPA) worked out at 89%.
Turning to `O=C(NC1CCCCC1)OC[C@H]1OC(n2cnc3c(N[C@@H]4CCOC4)ncnc32)[C@H](O)[C@@H]1O` (stereo not given in full), the [35S]GTPγS binding stimulation (% of CPA) in series [1] was 80%.
Compound `O[C@@H]1[C@@H](COC(=S)NCc2ccccc2)OC(n2cnc3c(N[C@@H]4CCOC4)ncnc32)[C@@H]1O` (stereo not given in full) had a [35S]GTPγS binding stimulation (% of CPA) in series [1] of 93%.
Turning to `CCNC(=S)OC[C@H]1OC(n2cnc3c(N[C@@H]4CCOC4)nc(Cl)nc32)[C@H](O)[C@@H]1O` (stereo not given in full), in series [3], the amount remaining at 0.5 h is 41%. For the same compound, the pEC50 in the series listed under Cavia porcellus [6] was 6.29. This compound also yielded an Activity in series [7] of 0%. For the same compound, the [35S]GTPγS binding stimulation (% of CPA) in series [1] is 84%.
Taken in the same sequence, the figures for `CNC(=S)OC[C@H]1OC(n2cnc3c(N[C@@H]4CCOC4)nc(Cl)nc32)[C@H](O)[C@@H]1O` (stereo not given in full) were 62%, 6.29, 0% and 77%.
In the case of `CCNC(=S)OC[C@H]1OC(n2cnc3c(N[C@@H]4CCOC4)ncnc32)[C@H](O)[C@@H]1O` (stereo not given in full), the negative-log EC50 (pEC50) in the series listed under Cavia porcellus [8] is 5.30. The same compound registered a [35S]GTPγS binding stimulation (% of CPA) in [1] of 77%.
For `O[C@@H]1[C@@H](COC(=S)NC2CCCC2)OC(n2cnc3c(N[C@@H]4CCOC4)ncnc32)[C@@H]1O` (stereo not given in full), the negative-log EC50 (pEC50) in the series listed under Cavia porcellus [8] is 5.30. Also, the [35S]GTPγS binding stimulation (% of CPA) in [1] is 95%.
`CCCCNC(=S)OC[C@H]1OC(n2cnc3c(N[C@@H]4CCOC4)ncnc32)[C@H](O)[C@@H]1O` (stereo not given in full): in the series listed under Cavia porcellus [9], the EC50 result was “Not Active”. In [1], this compound displayed a [35S]GTPγS binding stimulation (% of CPA) of 70%.
Turning to `CCCCNC(=O)OC[C@H]1OC(n2cnc3c(N[C@@H]4CCOC4)ncnc32)[C@H](O)[C@@H]1O` (stereo not given in full), the pEC50 in the series listed under Cavia porcellus [10] is < 5.30. The compound further showed a [35S]GTPγS binding stimulation (% of CPA) in [1] of 49%.
Compound `CNC(=O)OC[C@H]1OC(n2cnc3c(N[C@@H]4CCOC4)nc(Cl)nc32)[C@H](O)[C@@H]1O` (stereo not given in full) gave a pEC50 in the series listed under Cavia porcellus [2] of 5.30. In addition, the [35S]GTPγS binding stimulation (% of CPA) in series [1] is 77%.
`O[C@@H]1[C@@H](COC(=S)NC2CC2)OC(n2cnc3c(N[C@@H]4CCOC4)ncnc32)[C@@H]1O` (stereo not given in full) displayed a [35S]GTPγS binding stimulation (% of CPA) in series [1] of 82%.
`O[C@@H]1[C@@H](COC(=S)NC2CCC2)OC(n2cnc3c(N[C@@H]4CCOC4)ncnc32)[C@@H]1O` (stereo not given in full) returned a [35S]GTPγS binding stimulation (% of CPA) in series [1] of 79%.
As to `CNC(=S)OC[C@H]1OC(n2cnc3c(N[C@@H]4CCOC4)ncnc32)[C@H](O)[C@@H]1O` (stereo not given in full), in series [11], the Activity turned out to be 1%. Besides, in [3], the amount remaining at 0.5 h was 99%. In the series filed under Cavia porcellus [6], this compound gave a pEC50 of 6.29. Moreover, in series [1], the [35S]GTPγS binding stimulation (% of CPA) came out at 77%.
Compound `CN(C)C(=O)OC[C@H]1OC(n2cnc3c(N[C@@H]4CCOC4)ncnc32)[C@H](O)[C@@H]1O` (stereo not given in full) gave a [35S]GTPγS binding stimulation (% of CPA) in [1] of 87%.
For `OC[C@H]1O[C@@H](n2cnc3c(N[C@@H]4CCOC4)ncnc32)[C@H](O)[C@@H]1O` [TECADENOSON], the pEC50 in the series listed under Cavia porcellus [2] was > 6.30.
The compound `CCNC(=O)OC[C@H]1OC(n2cnc3c(N[C@@H]4CCOC4)ncnc32)[C@H](O)[C@@H]1O` (stereo not given in full) gave a [35S]GTPγS binding stimulation (% of CPA) in series [1] of 80%.
Turning to `CNC(=O)OC[C@H]1OC(n2cnc3c(N[C@@H]4CCOC4)ncnc32)[C@H](OC(C)=O)[C@@H]1OC(C)=O` (stereo not given in full), in series [12], the peak concentration (Cmax) – broadly, the highest concentration seen after dosing – amounted to 647 ng/mL. Also, in series [13], the AUC – broadly, concentration integrated over time – at 8 h came to 1340 ng·h/mL.
With `O=C(NC1CC1)OC[C@H]1OC(n2cnc3c(N[C@@H]4CCOC4)ncnc32)[C@H](O)[C@@H]1O` (stereo not given in full), the [35S]GTPγS binding stimulation (% of CPA) in [1] was 82%.
`C=CCNC(=O)OC[C@H]1OC(n2cnc3c(N[C@@H]4CCOC4)ncnc32)[C@H](O)[C@@H]1O` (stereo not given in full): the [35S]GTPγS binding stimulation (% of CPA) in series [1] amounted to 48%.
On to `CNC(=O)OC[C@H]1OC(n2cnc3c(N[C@@H]4CCOC4)ncnc32)[C@H](O)[C@@H]1O` (stereo not given in full), for which the pEC50 in the series listed under Cavia porcellus [2] is 5.30. In series [12], this compound displayed a maximum concentration (Cmax) of 305 ng/mL. For the same compound, the amount remaining at 0.5 h in [3] was ~100%. Also, in series [14], the bioavailability is 9%. Besides, the Activity result in series [15] is on record as “Partially active”. In series [13], this compound came in with an AUC at 8 h of 698 ng·h/mL. Moreover, the half-life (as a rule, how long it takes for the measured level to halve) in series [16] was 8 h.
In series [1], `O[C@@H]1[C@@H](COC(=S)NC2CCCCC2)OC(n2cnc3c(N[C@@H]4CCOC4)ncnc32)[C@@H]1O` (stereo not given in full) displayed a [35S]GTPγS binding stimulation (% of CPA) of 82%.
Still for that read-out and setting: as for `CCCNC(=O)OC[C@H]1OC(n2cnc3c(N[C@@H]4CCOC4)ncnc32)[C@H](O)[C@@H]1O` (stereo not given in full), the figure is 73%; as for `O=C(NCc1ccccc1)OC[C@H]1OC(n2cnc3c(N[C@@H]4CCOC4)ncnc32)[C@H](O)[C@@H]1O` (stereo not given in full), 44%.
With `O=C(NC1CCCC1)OC[C@H]1OC(n2cnc3c(N[C@@H]4CCOC4)nc(Cl)nc32)[C@H](O)[C@@H]1O` (stereo not given in full), in the series listed under Cavia porcellus [2], the negative logarithm of the EC50 (pEC50) was 5.30. Besides, the [35S]GTPγS binding stimulation (% of CPA) in series [1] came out at 69%.
As for `O=C(NC1CCC1)OC[C@H]1OC(n2cnc3c(N[C@@H]4CCOC4)ncnc32)[C@H](O)[C@@H]1O` (stereo not given in full), in series [1], the [35S]GTPγS binding stimulation (% of CPA) was 67%.
The same measure, in the same setting: the same measure for `CN(C)C(=S)OC[C@H]1OC(n2cnc3c(N[C@@H]4CCOC4)ncnc32)[C@H](O)[C@@H]1O` (stereo not given in full): 85%; for `CC(C)NC(=O)OC[C@H]1OC(n2cnc3c(N[C@@H]4CCOC4)ncnc32)[C@H](O)[C@@H]1O` (stereo not given in full): 91%.
